The text below walks through data of ChEMBL document CHEMBL4024711, “Design, synthesis and biological evaluation of novel nitric oxide-donating protoberberine derivatives as antitumor agents” (Eur J Med Chem, 2017).

Broadly, the IC50 is the midpoint of a concentration-inhibition curve. A high value points to weaker potency in that assay.

The test system of one series is HepG2. Briefly: Cytotoxicity against human HepG2 cells after 72 hrs by MTT assay. It is filed as functional, cell-based. The note with it: HepG2, 72 h. The procedure, abridged: (§1)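 MTT assay. Cells were plated and grown 24 h at 37 °C, 5% CO2, then exposed to compound in medium with 0.1% DMSO for 72 h. MTT (5 mg/mL in PBS) was added for 4 h and absorbance read at 490 nm. IC50 was taken from dose-response curves; at least three independent experiments.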

A short description of series [1]: Induction of NO release assessed as nitrite formation in PBS at 100 uM up to 300 mins by Griess assay. The procedure, abridged:
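Compound at 100 μM was incubated at 37 °C in PBS, pH 7.4, containing 2% DMSO and 5.0 mM L-cysteine, in acellular or HepG2 cell lysates, and sampled over time. Samples were mixed with Griess reagent at 37 °C for 15 min and read at 540 nm. Nitrite was quantified against a sodium nitrite standard curve, in triplicate.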
In general terms: Griess reagent forms a coloured azo dye with nitrite.

Another series deals with SMMC-7721. The series is described as follows: Cytotoxicity against human SMMC7721 cells after 72 hrs by MTT assay. It is filed as functional, cell-based. The note with it: SMMC-7721, 72 h. An outline of the steps: as §1
In general terms: Formazan colour is commonly taken as a measure of viable cells.

A further series deals with HCT-116. The series is described as follows: Cytotoxicity against human HCT116 cells after 72 hrs by MTT assay. It is filed as functional, cell-based. The note with it: HCT-116, 72 h. The procedure, abridged:
as §1

The subject of the next series is HL-60. Briefly: Cytotoxicity against human HL60 cells after 72 hrs by MTT assay. The series is classed as functional, cell-based. The note with it: HL-60, 72 h. An outline of the steps: as §1
For the next series, the system named is L02. The series is described as follows: Cytotoxicity against human LO2 cells after 72 hrs by MTT assay. It is filed as cell-based. The note with it: L02, 72 h. The procedure, abridged: as §1
Series [2] concerns H22. Briefly: Antitumor activity against […] H22 cells xenografted in ICR mouse assessed as tumor growth inhibition at 30 mg/kg, iv administered once daily for 21 days measured post last dose relative to control. The series is classed as functional. The note with it: 504 h, read-out: TGI.
For another series, the system named is Mus musculus. The series is described as follows: Toxicity in ICR mouse xenografted with […] cells assessed as body weight at 30 mg/kg, iv administered once daily for 21 days measured post last dose (reference value: 26 +/- 0.6 g). The series is classed as organism-based. The note with it: in vivo, 504 h. For orientation: A xenograft is tissue or cells of one species grown in another, often human tumour cells in immunodeficient mice.

The subject of series [3] is H22. Briefly: Antitumor activity against human H22 cells xenografted in ICR mouse assessed as tumor growth inhibition at 20 mg/kg, iv administered once daily for 21 days measured post last dose relative to control. The note with it: 504 h, read-out: TGI.

The source made the active and inactive calls. The calls are words filed in the database; no cut-off is given here.

The compound `COc1ccc2c(Br)c3[n+](cc2c1OCCCCCCCCO[N+](=O)[O-])CCc1cc2c(cc1-3)OCO2` came in with an IC50 in the series on HepG2 of 4.14 µM. Besides, the outcome in series [1] was Active.

`COc1ccc2cc3[n+](cc2c1OCCCCCCCCO[N+](=O)[O-])CCc1cc2c(cc1-3)OCO2`: the concentration for half-maximal inhibition (IC50) in the series on HepG2 stood at 2.47 µM; in the series on SMMC-7721, 2.82 µM; in the series on HCT-116, 1.58 µM; with HL-60 it was 1.42 µM; with L02, 33.8 µM. Besides, the result in [1] was Active.

Turning to `COc1ccc2cc3[n+](cc2c1OCCO[N+](=O)[O-])CCc1cc2c(cc1-3)OCO2`, the IC50 in the series on HepG2 came to 25.2 µM.

On to `COc1cc2c(cc1OC)-c1cc3ccc(OC)c(OC)c3c[n+]1CC2.[Cl-]` [PALMATINE CHLORIDE], for which the IC50 in the series with HepG2, with SMMC-7721, in the series on HCT-116, with HL-60 and in the series on L02 was > 100 µM each time. In the series with H22 [2], the inhibition in vivo at 30 mg/kg amounted to 41.6%. The Activity in the series with Mus musculus amounted to 25.5 g.

`COc1ccc2cc3[n+](cc2c1OCCCCCCO[N+](=O)[O-])CCc1cc2c(cc1-3)OCO2` displayed an IC50 in the series on HepG2 of 8.51 µM.

As to `COc1ccc2cc3[n+](cc2c1OCCCCO[N+](=O)[O-])CCc1cc2c(cc1-3)OCO2`, the 50% inhibitory concentration (IC50) in the series on HepG2 was 18.4 µM. The outcome in [1] was Active.

Consider `COc1cc2c(cc1OC)-c1cc3ccc(OC)c(OCCCCCCCCCCCCO[N+](=O)[O-])c3c[n+]1CC2`, for which, in the series on HepG2, half-maximal inhibition (IC50) required 2.55 µM.

For the compound `COc1ccc2cc3[n+](cc2c1OC(=O)CCCCCCCO[N+](=O)[O-])CCc1cc2c(cc1-3)OCO2`, the 50% inhibitory concentration (IC50) in the series with HepG2 was > 100 µM. Also, in [1], the result was Active.

Regarding `COc1ccc2cc3[n+](cc2c1OC(=O)CCCCCCCCCO[N+](=O)[O-])CCc1cc2c(cc1-3)OCO2`, the IC50 in the series with HepG2 was > 100 µM.

The compound `COc1ccc2cc3[n+](cc2c1OCCCCCO[N+](=O)[O-])CCc1cc2c(cc1-3)OCO2` came in with a concentration for half-maximal inhibition (IC50) with HepG2 of 12.4 µM.

In the series on HepG2, `COc1cc2c(cc1OC)-c1cc3ccc(OC)c(OCCCCCCCCCCO[N+](=O)[O-])c3c[n+]1CC2` displayed an IC50 of 5.59 µM.

With `COc1ccc2cc3[n+](cc2c1OC(=O)CCCCCO[N+](=O)[O-])CCc1cc2c(cc1-3)OCO2`, in the series with HepG2, the IC50 was > 100 µM.

`COc1ccc2cc3[n+](cc2c1OCCCO[N+](=O)[O-])CCc1cc2c(cc1-3)OCO2` yielded a half-inhibitory concentration (IC50) in the series with HepG2 of 22 µM.

Turning to `COc1cc2c(cc1OC)-c1cc3ccc(OC)c(OCCCCCCCCO[N+](=O)[O-])c3c[n+]1CC2`, the IC50 in the series with HepG2 came to 3.91 µM. Moreover, the outcome in series [1] was Active.

For the compound `COc1ccc2cc3[n+](cc2c1OC)CCc1cc2c(cc1-3)OCO2` [BERBERINE CHLORIDE], the IC50 in the series on HepG2 worked out at 49 µM; with SMMC-7721 it was 25.9 µM; in the series on HCT-116 it was 40 µM; with HL-60, 27.4 µM; in the series on L02 it was 71.5 µM.

`COc1cc2c(cc1OC)-c1c(Br)c3ccc(OC)c(OCCCCCCCCCCCCO[N+](=O)[O-])c3c[n+]1CC2` showed an IC50 in the series with HepG2 of 1.98 µM.

With `O=P1(N(CCCl)CCCl)NCCCO1` (stereo unspecified) [CYCLOPHOSPHAMIDE ANHYDROUS], the inhibition in vivo at 20 mg/kg in the series on H22 [3] came to 67.1%.

In the series with HepG2, `COc1ccc2cc3[n+](cc2c1OCCCCCCCCCCCCO[N+](=O)[O-])CCc1cc2c(cc1-3)OCO2` came in with an IC50 of 2.52 µM. In series [1], the outcome was Active.

Turning to `COc1ccc2c(c1OCCCCCCCCO[N+](=O)[O-])CN1CCc3cc4c(cc3C1C2)OCO4` (stereo unspecified), the IC50 in the series on HepG2 was > 100 µM.

Compound `COc1ccc2cc3[n+](cc2c1OCCCCCCCCCCO[N+](=O)[O-])CCc1cc2c(cc1-3)OCO2` yielded a half-maximal inhibitory concentration (IC50) in the series with HepG2 of 4.34 µM.

`COc1cc2c(cc1OC)-c1c(Br)c3ccc(OC)c(OCCCCCCCCCCO[N+](=O)[O-])c3c[n+]1CC2`: the concentration for half-maximal inhibition (IC50) with HepG2 stood at 3.01 µM.
